High-throughput results as filed in PubChem BioAssay.
SUMO1 PPI mod: alters human SUMO1 binding to SIM partners; P63165; SUMO1 binding to a labelled peptide, TR-FRET, 1 h; inhibition, % at 20 µM; 360,000 tested, 0.33% active; AID 602429; in the data active = inhibition above about 37%
GRK2 inh: inhibitors of human GRK2 displacing RNA aptamer; bead flow cytometry, FAM-aptamer displacement from GRK2; 330,000 tested, 0.59% active; inhibition of aptamer binding, % at 10 µM;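 active = inhibition of aptamer binding above 40%, roughly 3 SD of noise, on plates passing a quality check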;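 note: median bead fluorescence of bound FAM aptamer so fluorescent compounds give negative values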
STEP inh: STEP (human) phosphatase inhibition | AID 588621 | recombinant STEP, OMFP fluorogenic substrate, fluorescence | P54829 | 360,000 tested, 0.25% active | inhibition, % at 20 µM;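 active = inhibition at 20 µM, scaled per plate between control wells, above about 37%, limit read from the data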
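Material: STEP (striatal-enriched tyrosine phosphatase) enzyme, cell-free; Compound dosing: 20 µM single dose in 1% DMSO; Technique: fluorescence read at 480 nm ex / 540 nm em; Times: reaction 20 min, ambient temperature; Medium: 50 mM Bis-Tris pH 6.0 with 2.5 mM DTT and 0.005% Tween 20; Also added: OMFP at 25 µM.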
DNMT1 block: DNMT1 (human) enzyme inhibition | inhibition (reported as % activation of signal), % at 10 µM | P26358 | DNMT1 molecular beacon, Hinp1I cleavage, fluorescence | 360,000 tested, 0.83% active; in the data active = inhibition above about 50%
Scp-1 inhibitor: Scp-1 (human) phosphatase inhibition; Q9GZU7; Recombinant Scp1, phosphopeptide, malachite green phosphate absorbance; inhibition, % at 20 µM; 340,000 tested, 0.88% active; AID 493091;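 active = inhibition above about 50% at 20 µM, limit read from the data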
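Incubation: 45 min enzyme reaction at room temperature / System: truncated SCP-1 phosphatase (76-261aa) / Reagent: Phospho 17-mer peptide substrate / Buffer or medium: Acidic Tris acetate buffer with magnesium and detergent / Signal: absorbance at 630 nm / Doses: one concentration, 20 µM, with 1.0% DMSO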
LMPTP inh: blocks human LMPTP phosphatase | recombinant LMPTP-A, OMFP fluorogenic substrate, fluorescence intensity | AID 651560 | inhibition, % at 20 µM | 360,000 tested, 0.22% active;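 active = compounds that cut the enzyme signal by at least half of the control window in the single-dose screen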
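Material: LMPTP-A; amount: 0.625 nM enzyme; doses: single 20 µM dose; times: reaction 50 min, room temperature, dark; technique: fluorescence intensity of OMFP turnover product; benchmarks: no-enzyme and uninhibited controls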
GRK2 CP1: confirmation of human GRK2 inhibitors displacing RNA aptamer; aptamer displacement, % at 10 µM; shares compounds with GRK2 inh; 2,000 tested, 4% active; bead-bound GRK2, FAM-aptamer displacement, flow cytometry;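 active = aptamer displacement above 40%, near three times the noise of non-fluorescent compounds, on plates passing quality checks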;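 note: negative values mostly reflect intrinsic compound fluorescence rather than true enhancement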
FAM quench CP1: aptamer fluorescence quenching in GRK2 counter-screen | shares compounds with GRK2 inh | fluorescence response (% of DMSO), % at 10 µM | Carboxyfluorescein RNA aptamer on beads, flow cytometry quenching; hits give low values | AID 504580 | 2,000 tested, under 10 active;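 active = compounds that quench the bead-bound fluorescent RNA probe, cutting fluorescence to under half of the solvent control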;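 note: counterscreen run without GRK2 so only probe quenching by compound is measured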
Numbers stand for hits. The list is not random: actives were taken first. Their share in the collection is about 2.1%.

For CC(NC(=O)CCN1C(=O)c2ccccc2C1=O)c1ccc2c(c1)CCCC2 (stereo not given) the results were SUMO1 PPI mod inactive, GRK2 inh inactive, STEP inh inactive, DNMT1 block inactive, Scp-1 inhibitor inactive and LMPTP inh inactive.
Screening O=C(NC(Cc1ccccc1)C(=O)O)/C(=C/c1ccc([N+](=O)[O-])cc1)NC(=O)c1ccc(Br)o1 (stereo not given) returned SUMO1 PPI mod inactive, GRK2 inh inactive, STEP inh inactive, DNMT1 block inactive, Scp-1 inhibitor inactive and LMPTP inh inactive.
Cc1cc(C)c(C)c(S(=O)(=O)Nc2ccc3cn[nH]c3c2)c1C was read as SUMO1 PPI mod inactive, GRK2 inh inactive, STEP inh inactive, DNMT1 block inactive, Scp-1 inhibitor inactive and LMPTP inh inactive.
Screening O=C(CN1CCN(c2cccc(C(F)(F)F)c2)CC1)Nc1cccc(C(F)(F)F)c1 returned SUMO1 PPI mod inactive, GRK2 inh inactive, STEP inh inactive, DNMT1 block inactive, Scp-1 inhibitor inactive and LMPTP inh inactive.
For O=C(CCCOc1ccc(Cl)cc1Cl)NCCc1ccccn1 the results were SUMO1 PPI mod inactive, GRK2 inh inactive, STEP inh inactive, DNMT1 block inactive, Scp-1 inhibitor inactive and LMPTP inh inactive.
O=C(/C=C/c1cccc(Br)c1)OCC(=O)N1CCN(c2ccccc2)CC1 was read as SUMO1 PPI mod inactive, GRK2 inh 76, STEP inh inactive, DNMT1 block inactive, Scp-1 inhibitor inactive, LMPTP inh inactive, GRK2 CP1 inactive and FAM quench CP1 inactive.
O=C(O)Cn1nnc(-c2ccc(OCc3ccccc3Cl)cc2)n1 was read as GRK2 inh inactive and Scp-1 inhibitor inactive.
Screening CC(NC(=O)COC(=O)c1c[nH]c2ccccc12)c1ccccc1 (stereo not given) returned SUMO1 PPI mod inactive, GRK2 inh inactive, STEP inh inactive, DNMT1 block inactive, Scp-1 inhibitor inactive, LMPTP inh inactive, GRK2 CP1 inactive and FAM quench CP1 inactive.
CN(c1ccc(Cl)cc1)c1cc(=O)n(C)c2ccccc12 was read as SUMO1 PPI mod inactive, GRK2 inh inactive, STEP inh inactive, DNMT1 block inactive, Scp-1 inhibitor inactive and LMPTP inh inactive.
Screening CCN(CC)CCNC(=O)CNC(=O)c1nn(-c2ccc(OC)cc2)c(=O)c2ccccc12 returned SUMO1 PPI mod inactive, GRK2 inh inactive, STEP inh inactive, DNMT1 block inactive, Scp-1 inhibitor inactive, LMPTP inh inactive, GRK2 CP1 inactive and FAM quench CP1 inactive.
For Cc1ccccc1NC(=O)CN1C(=O)N/C(=C\c2ccc(N3CCOCC3)c(F)c2)C1=O the results were SUMO1 PPI mod inactive, GRK2 inh inactive, STEP inh inactive, DNMT1 block inactive, Scp-1 inhibitor inactive, LMPTP inh inactive, GRK2 CP1 inactive and FAM quench CP1 inactive.
`CCOC(=O)c1sc2nc(CSc3ccccc3Cl)[nH]c(=O)c2c1C` gave SUMO1 PPI mod inactive, GRK2 inh inactive, STEP inh inactive, DNMT1 block inactive, Scp-1 inhibitor inactive and LMPTP inh inactive.
Nn1c(SCC(=O)Nc2ccccc2F)nnc1-c1cccs1 was read as SUMO1 PPI mod inactive, GRK2 inh inactive, STEP inh inactive, DNMT1 block inactive, Scp-1 inhibitor inactive and LMPTP inh inactive.
